In ChEMBL document CHEMBL4699542, “Design and synthesis of novel methoxypyridine-derived gamma-secretase modulators” (Bioorg Med Chem, 2020):

Columns and labels:
Gamma-secretase = assay: Modulation of gamma secretase in human SH-SY5Y cells overexpressing wild type APP751 assessed as inhibition of amyloid beta (35 to 42 residues) formation incubated for overnight by ELISA; type: cell-based
In short: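 SHSY5Y-APP751 cells plated at 75K/well and incubated overnight at 37 °C, then treated 24 h over 10 concentrations ([…]–10 μM, 1:3.16 steps, in duplicate). Medium Aβ42 measured by sandwich ELISA (Aβ35–42 capture, AP-conjugated Aβ1–12 detection, CDP-Star luminescence) against an Aβ42 standard curve.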

[1] = Half life in CD-1 mouse at 1 mg/kg, iv administered as single dose measured up to 24 hrs; type: ADME, organism-based; settings: CD-1, mouse, in vivo
In short: (§1)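 Male CD-1 mice, 6–8 weeks old, single dose by tail vein (1 mg/kg, 3% NMP/45% PEG300/12% ethanol/40% water) or oral gavage (5 mg/kg, 5% NMP/95% PEG300). Retro-orbital plasma sampled 0.083 (iv only) to 24 h, n=3/timepoint, and analysed by HPLC/MS/MS. Non-compartmental analysis. Half-life taken from the terminal phase using ≥3 non-zero points after Tmax.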

[2] = Ratio of drug concentration in CD-1 mouse brain to plasma at 0.4 mg/kg, iv measured after 1 hr; type: ADME, organism-based
[3] = AUClast in CD-1 mouse at 5 mg/kg, po administered as single dose measured up to 24 hrs; type: ADME, organism-based; parameters: route oral, dose 5 mg/kg, time <=24; settings: in vivo; in short: as §1
[4] = Oral bioavailability in CD-1 mouse at 5 mg/kg administered as single dose measured up to 24 hrs; type: ADME, organism-based; settings: in vivo
In short: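 CD-1 mouse PK after single iv (1 mg/kg) and oral gavage (5 mg/kg) dosing, with plasma sampled to 24 h (n=3/timepoint) and measured by HPLC/MS/MS. F(%) = (AUC0-inf po × Dose iv)/(AUC0-inf iv × Dose po) × 100.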

Mus musculus [5] = assay: In vivo modulation of gamma secretase in po dosed transgenic J20 mouse overexpressing human APP assessed as reduction in plasma amyloid beta42 level administered via gavage for 3 consecutive days and measured after 4 hrs post last dose on day 3 by meso scale discovery; type: functional, organism-based; settings: dose mg/kg 25-100, time 3.0 day
In short: (§2)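 Female J20 mice, 5–6 months old (n=5/dose), dosed orally at 25, 50 or 100 mg/kg or with vehicle (5% NMP/95% PEG300) for 3 consecutive days. Plasma was taken 4 h after the final dose. Aβ38/40/42 measured by Meso Scale multiplex immunoassay, with % reduction relative to vehicle. Mean ± SEM, ANOVA.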

Mus musculus [6] = assay: In vivo modulation of gamma secretase in po dosed transgenic J20 mouse overexpressing human APP assessed as reduction in plasma amyloid beta40 level administered via gavage for 3 consecutive days and measured after 4 hrs post last dose on day 3 by meso scale discovery; type: functional, organism-based; settings: dose mg/kg 25-100, time 3.0 day; in short: as §2
[7] = (§3) In vivo modulation of gamma secretase transgenic Tg2576 mouse overexpressing human APP harboring K595N/M596L Swedish double mutant assessed as reduction in plasma amyloid beta38 level at 50 mg/kg, po administered via gavage for 14 consecutive days and measured after 4 hrs post last dose on day 14 by meso scale discovery relative to control; type: functional; parameters: scale not given: the % may be the effect or the level left; settings: time 14 day
In short: (§4)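 Female Tg2576 mice, 5–6 months old (n=12/dose), gavaged daily for 14 days with 50 mg/kg or vehicle (5% NMP/95% PEG300). Plasma and brain taken 4 h after the last dose. Aβ38/40/42 quantified by Meso Scale multiplex assay, with % reduction versus vehicle. Mean ± SEM, ANOVA.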

[8] = as §3, with “beta40” for “beta38”; type: functional; parameters: scale not given: the % may be the effect or the level left; settings: time 14 day; in short: as §4
[9] = as §3, with “beta42” for “beta38”; type: functional; parameters: scale not given: the % may be the effect or the level left; settings: time 14 day; in short: as §4
[10] = Drug level in plasma of transgenic Tg2576 mouse overexpressing human APP harboring K595N/M596L Swedish double mutant at 50 mg/kg, po administered via gavage for 14 consecutive days and measured after 4 hrs post last dose on day 14 by HPLC-MS/MS analysis; type: ADME, organism-based; settings: time 14 day
In short: (§5)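 Female Tg2576 mice, 5–6 months old, gavaged with 50 mg/kg daily for 14 days (vehicle 5% NMP/95% PEG300), n=12/dose. Plasma and brain collected 4 h after the last dose and analysed by LC-MS/MS. LLOQ was 1 ng/mL in plasma and 5 ng/g in brain.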

[11] = Drug level in brain of transgenic Tg2576 mouse overexpressing human APP harboring K595N/M596L Swedish double mutant at 50 mg/kg, po administered via gavage for 14 consecutive days and measured after 4 hrs post last dose on day 14 by HPLC-MS/MS analysis; type: ADME, organism-based; settings: time 14 day, read-out: Ct; in short: as §5
[12] = Ratio of drug level in brain to plasma of transgenic Tg2576 mouse overexpressing human APP harboring K595N/M596L Swedish double mutant at 50 mg/kg, po administered via gavage for 14 consecutive days and measured after 4 hrs post last dose on day 14 by HPLC-MS/MS analysis; type: ADME, organism-based; settings: 336 h, time 14 day
In short: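 Female Tg2576 mice, 5–6 months old (n=12/dose), given 50 mg/kg by oral gavage daily for 14 days in 5% NMP/95% PEG300. Sacrificed 4 h after the day-14 dose. Plasma and brain drug levels measured by LC-MS/MS (LLOQ 1 ng/mL plasma, 5 ng/g brain). Ratio = brain/plasma.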

[13] = as §3, with “brain” for “plasma”; type: functional; parameters: scale not given: the % may be the effect or the level left; settings: time 14 day; in short: as §4
[14] = as §3, with “brain” for “plasma”, “beta40” for “beta38”; type: functional; parameters: scale not given: the % may be the effect or the level left; settings: time 14 day; in short: as §4
[15] = as §3, with “brain” for “plasma”, “beta42” for “beta38”; type: functional; parameters: scale not given: the % may be the effect or the level left; settings: time 14 day
In short: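 Female Tg2576 mice, 5–6 months old (n=12/dose), dosed daily by oral gavage for 14 days with vehicle (5% NMP/95% PEG300) or 50 mg/kg test article. Killed 4 h post final dose; brain and plasma Aβ38/40/42 measured by Meso Scale multiplex (SECTOR Imager 6000). Percent reduction versus vehicle; mean ± SEM, ANOVA.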

[16] = Drug metabolism in CD-1 mouse liver; type: ADME, tissue-based; settings: read-out: Drug metabolism
In short: (§6)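 Test compound at 1 μM incubated 30 min with human, rat or mouse liver microsomes (1 mg/mL); parent remaining expressed as %.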

[17] = Metabolic stability in mouse liver microsomes assessed as parent compound remaining at 1 uM incubated for 30 mins; type: ADME, Microsome; settings: 0.5 h; in short: as §6
Cytochrome P450 3A4 = Cytochrome P450 3A4 (Homo sapiens, UniProt P08684); assay: Inhibition of recombinant CYP3A4 (unknown origin) by fluorescence-based assay; type: ADME
Cytochrome P450 3A4, sequence (P08684 whole entry): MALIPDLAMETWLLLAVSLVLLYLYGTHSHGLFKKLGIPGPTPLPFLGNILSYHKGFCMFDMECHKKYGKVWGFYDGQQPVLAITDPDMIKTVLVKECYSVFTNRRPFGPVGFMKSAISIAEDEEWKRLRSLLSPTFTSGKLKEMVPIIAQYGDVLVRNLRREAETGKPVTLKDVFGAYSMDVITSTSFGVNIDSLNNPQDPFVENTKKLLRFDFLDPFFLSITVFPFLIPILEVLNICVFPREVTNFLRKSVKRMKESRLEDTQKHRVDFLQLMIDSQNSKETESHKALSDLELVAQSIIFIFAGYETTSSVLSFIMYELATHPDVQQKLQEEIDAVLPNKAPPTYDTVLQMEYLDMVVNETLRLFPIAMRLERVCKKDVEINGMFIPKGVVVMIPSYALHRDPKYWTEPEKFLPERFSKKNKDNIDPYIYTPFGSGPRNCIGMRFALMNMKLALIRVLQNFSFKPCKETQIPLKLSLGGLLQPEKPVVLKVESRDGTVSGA

[18] = molecular target: Voltage-gated inwardly rectifying potassium channel KCNH2 (Homo sapiens, UniProt Q12809); assay: Inhibition of human ERG expressed in HEK293 cells by patch clamp assay; type: cell-based
Voltage-gated inwardly rectifying potassium channel KCNH2, sequence (Q12809 whole entry): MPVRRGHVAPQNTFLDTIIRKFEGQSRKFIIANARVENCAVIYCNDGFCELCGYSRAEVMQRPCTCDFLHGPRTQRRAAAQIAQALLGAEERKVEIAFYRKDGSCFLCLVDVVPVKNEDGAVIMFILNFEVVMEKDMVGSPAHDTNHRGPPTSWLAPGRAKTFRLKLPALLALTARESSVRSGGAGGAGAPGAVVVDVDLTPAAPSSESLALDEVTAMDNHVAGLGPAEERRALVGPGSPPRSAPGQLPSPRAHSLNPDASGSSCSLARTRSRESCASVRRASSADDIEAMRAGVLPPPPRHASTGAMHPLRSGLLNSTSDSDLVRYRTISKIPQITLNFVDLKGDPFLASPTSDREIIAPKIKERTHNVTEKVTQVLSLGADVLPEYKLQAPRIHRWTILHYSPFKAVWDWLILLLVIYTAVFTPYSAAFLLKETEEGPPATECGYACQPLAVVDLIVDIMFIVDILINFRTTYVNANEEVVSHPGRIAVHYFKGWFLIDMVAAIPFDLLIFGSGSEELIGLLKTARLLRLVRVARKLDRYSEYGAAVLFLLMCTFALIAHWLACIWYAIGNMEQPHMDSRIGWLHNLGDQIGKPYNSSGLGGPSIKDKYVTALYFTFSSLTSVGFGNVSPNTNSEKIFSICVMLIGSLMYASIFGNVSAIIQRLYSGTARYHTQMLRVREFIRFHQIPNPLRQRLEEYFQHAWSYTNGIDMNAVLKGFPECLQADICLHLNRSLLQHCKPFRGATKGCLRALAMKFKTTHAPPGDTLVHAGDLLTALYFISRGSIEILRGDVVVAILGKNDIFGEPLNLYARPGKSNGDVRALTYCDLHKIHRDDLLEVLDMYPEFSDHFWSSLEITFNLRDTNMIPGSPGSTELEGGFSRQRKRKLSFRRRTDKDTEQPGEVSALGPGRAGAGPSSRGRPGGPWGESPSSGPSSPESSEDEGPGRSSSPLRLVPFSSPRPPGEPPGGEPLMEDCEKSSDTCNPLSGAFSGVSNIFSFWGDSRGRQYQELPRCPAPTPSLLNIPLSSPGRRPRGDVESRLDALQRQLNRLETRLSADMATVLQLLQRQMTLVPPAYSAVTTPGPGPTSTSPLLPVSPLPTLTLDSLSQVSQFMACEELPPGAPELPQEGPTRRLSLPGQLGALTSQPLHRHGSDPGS

[19] = Efflux ratio of apparent permeability from basolateral to apical membrane over apical to basolateral membrane in MDCK-MDR1 cells; type: ADME, cell-based, Canis lupus familiaris; settings: dog
In short: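 Calculated as B-A/A-B apparent permeability ratio across MDR1-MDCK cell monolayers; A-B permeability expressed as ×10⁻⁶ cm/s.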

CCn1nc2c(c1Nc1nc(-c3ccc(-n4cnc(C)c4)c(OC)n3)cs1)CCC2
IC50 (Gamma-secretase): 33 nM
half-life [1]: 42 min
BPR [2]: 0.37
AUClast [3]: 1205 ng·h/mL
F [4]: 66%
Activity (Mus musculus [5]): Dose-dependent effect
Activity (Mus musculus [6]): Dose-dependent effect
Activity [7]: 111%
Activity [8]: 24%
Activity [9]: 52%
concentration at 336 h [10]: 1130 ng/mL
concentration at 336 h [11]: 425 ng/g
BPR [12]: 0.374
Activity [13]: 0%
Activity [14]: 1%
Activity [15]: 23%

COc1nc(-c2csc(Nc3c4c(nn3CCF)CCCC4)n2)ccc1-n1cnc(C)c1
metabolised [16]: 60%
IC50 (Gamma-secretase): 47 nM
Stabilty [17]: 100%
IC50 (Cytochrome P450 3A4): 1000 nM
IC50 [18]: 11400 nM
BPR [2]: 0.81
Ratio [19]: 1.9
